In one assay the test system is A2780. Kind of assay: Antiproliferative activity against human A2780 cells after 48 hrs by MTT assay. In kind it is functional, cell-based. The following applies: A2780, 48 h. An outline of the steps:
(§1)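 Cells in logarithmic growth were seeded at 5 × 10^3 cells/well and left for 24 h, then exposed to a range of compound concentrations for 48 h. MTT (5 mg/mL) was added for 4 h, the formazan was dissolved in DMSO and absorbance read at 570 nm. IC50 is the concentration giving 50% growth inhibition, from at least three independent experiments, mean ± SD. Culture: DMEM, 10% heat-inactivated FBS, penicillin/streptomycin, 37 °C, 5% CO2.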

The next assay has as its system A549. Kind of assay: Antiproliferative activity against human A549 cells after 48 hrs by MTT assay. Type of assay: functional, cell-based. The following applies: A549, 48 h. In short, it runs like this: as §1
The next assay deals with PC-3. Kind of assay: Antiproliferative activity against human PC3 cells after 48 hrs by MTT assay. In kind it is functional, cell-based. The following applies: PC-3, 48 h. An outline of the steps: as §1
The test system of assay [1] is HeLa. Kind of assay: Antiproliferative activity against human HeLa cells after 48 hrs by MTT assay. Type of assay: functional, cell-based. An outline of the steps: as §1
The test system of a further assay is MCF7. Kind of assay: Antiproliferative activity against human MCF7 cells after 48 hrs by MTT assay. Type of assay: functional, cell-based. The following applies: MCF7, 48 h. An outline of the steps: as §1
Assay [2] can be described thus: Inhibition of porcine brain tubulin polymerization preincubated for 1 min followed by addition of tubulin measured every 60 s for 90 min by DAPI staining-based fluorescence assay. The arrangement: species or system Sus scrofa.
Assay [3] concerns HeLa. Kind of assay: Induction of apoptosis in human HeLa cells assessed as early apoptotic cells at 25 nM after 24 hrs by Annexin-V/FITC/propidium iodide staining-based flow cytometry method (reference value: 0.59%). Type of assay: functional.
Assay [4] deals with HeLa. Kind of assay: Cell cycle arrest in human HeLa cells assessed as accumulation at G2/M phase at 100 nM after 24 hrs by propidium iodide staining-based flow cytometry method (reference value: 19.0%). Type of assay: functional.
Assay [5] deals with HeLa. Kind of assay: Induction of apoptosis in human HeLa cells assessed as live cells at 50 nM after 24 hrs by Annexin-V/FITC/propidium iodide staining-based flow cytometry method (reference value: 99.1%). Type of assay: functional.
The subject of assay [6] is HeLa. Kind of assay: Induction of morphological changes in human HeLa cells assessed as membrane blebbing at 25 to 100 nM after 24 hrs by Hoechst 33342 staining-based laser scanning confocal microscopic method. Type of assay: functional, cell-based.
Assay [7] concerns HeLa. Kind of assay: Induction of apoptosis in human HeLa cells after 24 hrs by Annexin-V/FITC/propidium iodide staining-based flow cytometry method. Type of assay: functional, cell-based.
Assay [8] deals with HeLa. Kind of assay: Induction of apoptosis in human HeLa cells assessed as late apoptotic cells at 50 nM after 24 hrs by Annexin-V/FITC/propidium iodide staining-based flow cytometry method (reference value: 0.26%). In kind it is functional.
For assay [9], the system named is HeLa. Kind of assay: Cell cycle arrest in human HeLa cells assessed as accumulation at G2/M phase at 50 nM after 24 hrs by propidium iodide staining-based flow cytometry method (reference value: 19.0%). Type of assay: functional.
Assay [10] concerns HeLa. Kind of assay: Induction of apoptosis in human HeLa cells assessed as live cells at 25 nM after 24 hrs by Annexin-V/FITC/propidium iodide staining-based flow cytometry method (reference value: 99.1%). Type of assay: functional.
Assay [11] concerns HeLa. Kind of assay: Induction of apoptosis in human HeLa cells assessed as late apoptotic cells at 25 nM after 24 hrs by Annexin-V/FITC/propidium iodide staining-based flow cytometry method (reference value: 0.26%). In kind it is functional.
The subject of assay [12] is HeLa. Kind of assay: Induction of morphological changes in human HeLa cells assessed as microtubule shrinking at 25 to 100 nM after 24 hrs by Hoechst 33342 staining-based laser scanning confocal microscopic method. In kind it is functional, cell-based.
In assay [13] the test system is HeLa. Kind of assay: Induction of apoptosis in human HeLa cells assessed as necrotic cells at 25 nM after 24 hrs by Annexin-V/FITC/propidium iodide staining-based flow cytometry method (reference value: 0.04%). In kind it is functional.
For assay [14], the system named is HeLa. Kind of assay: Induction of apoptosis in human HeLa cells assessed as live cells at 100 nM after 24 hrs by Annexin-V/FITC/propidium iodide staining-based flow cytometry method (reference value: 99.1%). Type of assay: functional.
The subject of assay [15] is HeLa. Kind of assay: Induction of apoptosis in human HeLa cells assessed as early apoptotic cells at 100 nM after 24 hrs by Annexin-V/FITC/propidium iodide staining-based flow cytometry method (reference value: 0.59%). In kind it is functional.
For assay [16], the system named is HeLa. Kind of assay: Cell cycle arrest in human HeLa cells assessed as accumulation at G2/M phase at 25 nM after 24 hrs by propidium iodide staining-based flow cytometry method (reference value: 19.0%). In kind it is functional.
Assay [17] has as its system HeLa. Kind of assay: Induction of apoptosis in human HeLa cells assessed as necrotic cells at 50 nM after 24 hrs by Annexin-V/FITC/propidium iodide staining-based flow cytometry method (reference value: 0.04%). In kind it is functional.
Assay [18] relates to HeLa. Kind of assay: Induction of apoptosis in human HeLa cells assessed as early apoptotic cells at 50 nM after 24 hrs by Annexin-V/FITC/propidium iodide staining-based flow cytometry method (reference value: 0.59%). In kind it is functional.
For assay [19], the system named is HeLa. Kind of assay: Induction of apoptosis in human HeLa cells assessed as late apoptotic cells at 100 nM after 24 hrs by Annexin-V/FITC/propidium iodide staining-based flow cytometry method (reference value: 0.26%). Type of assay: functional.
Assay [20] has as its system HeLa. Kind of assay: Induction of apoptosis in human HeLa cells assessed as necrotic cells at 100 nM after 24 hrs by Annexin-V/FITC/propidium iodide staining-based flow cytometry method (reference value: 0.04%). Type of assay: functional.
Assay [21] has as its system HeLa. Kind of assay: Cell cycle arrest in human HeLa cells assessed as accumulation at G2/M phase after 24 hrs by propidium iodide staining-based flow cytometry method. Type of assay: functional.
The subject of assay [22] is HeLa. Kind of assay: Induction of morphological changes in human HeLa cells assessed as chromatin condensation at 25 to 100 nM after 24 hrs by Hoechst 33342 staining-based laser scanning confocal microscopic method. Type of assay: functional, cell-based.

Activity calls are given as the source filed them. No cut-off for these calls is given here.

This passage reports IC50 and Activity results from ChEMBL document CHEMBL4020716, “The synthesis and evaluation of new butadiene derivatives as tubulin polymerization inhibitors” (Bioorg Med Chem, 2017).

With `CO/C=C(\C=C\c1ccc(OC)c(O)c1)c1cc(OC)c(OC)c(OC)c1`, the IC50 in the assay on A2780 is 2220 nM; in the assay with A549 it was 1600 nM; in the assay on PC-3 it was 5320 nM; with HeLa [1] it was 5630 nM; in the assay on MCF7, 3260 nM.

As to `C=C(/C(C)=C/c1ccc(OC)c(N)c1)c1cc(OC)c(OC)c(OC)c1`, the IC50 with A2780 came to 279 nM; with A549, 269 nM; in the assay on PC-3, 457 nM; in the assay with HeLa [1], 286 nM; in the assay with MCF7, 356 nM.

With `C=C(/C(C)=C/c1ccc(OC)cc1)c1cc(OC)c(OC)c(OC)c1`, the IC50 is 839 nM with A2780; 356 nM with A549; 487 nM in the assay on PC-3; 495 nM with HeLa [1]; 965 nM in the assay on MCF7.

As for `C=C(/C=C/c1ccc(OC)c(O)c1)c1cc(OC)c(OC)c(OC)c1`, the IC50 in the assay on A2780 came out at 457 nM; with A549, 286 nM; in the assay with PC-3 it was 423 nM; in the assay with HeLa [1] it was 320 nM; in the assay on MCF7 it was 569 nM.

For `C=C(/C(C)=C/c1ccc(OC)c(F)c1)c1cc(OC)c(OC)c(OC)c1`, the IC50 in the assay on A2780 is 561 nM; with A549, 219 nM; in the assay with PC-3 it was 354 nM; in the assay with HeLa [1] it was 483 nM; in the assay with MCF7 it was 412 nM.

With `CC=C(/C=C/c1ccc(OC)c(N)c1)c1cc(OC)c(OC)c(OC)c1`, the IC50 in the assay with A2780 was 137 nM; in the assay with A549, 247 nM; with PC-3 it was 319 nM; in the assay with HeLa [1], 217 nM; in the assay with MCF7, 247 nM.

Turning to `C=C(/C=C/c1ccc(OC)c(N)c1)c1cc(OC)c(OC)c(OC)c1`, the IC50 with A2780 came out at 582 nM; with A549 it was 137 nM; in the assay with PC-3, 560 nM; in the assay on HeLa [1], 234 nM; in the assay with MCF7, 786 nM.

`COc1ccc(/C=C(\C)C(=O)c2cc(OC)c(OC)c(OC)c2)cc1O`: the IC50 in the assay with A2780 was 3 nM; in the assay on A549, 4 nM; with PC-3, 9 nM; in the assay with HeLa [1], 5 nM; with MCF7, 5 nM.

Regarding `C=C(/C(C)=C/c1ccc(OC)c(O)c1)c1cc(OC)c(OC)c(OC)c1`, the IC50 was 1010 nM in [2]; 64 nM in the assay with A2780; 56 nM in the assay on A549; 61 nM with PC-3; 60 nM in the assay with HeLa [1]; 89 nM in the assay on MCF7. In addition, the Activity in the assay on HeLa [3] was 16%; with HeLa [4] it was 72%; in the assay with HeLa [5] it was 62.7%; in the assay with HeLa [7] it was “Dose-dependent effect”; in the assay on HeLa [8], 5.8%; with HeLa [9] it was 43%. Also, the Activity is 79.1% with HeLa [10]; 3.32% in the assay on HeLa [11]; 1.56% in the assay on HeLa [13]; 56.7% in the assay on HeLa [14]; 36.6% in the assay with HeLa [15]; 30% with HeLa [16]. The Activity in the assay with HeLa [17] was 1.77%; with HeLa [18], 29.8%; in the assay with HeLa [19], 4.77%; with HeLa [20] it was 1.91%; in the assay with HeLa [21], “Dose-dependent effect”. Also, the result in the assay with HeLa [6], with HeLa [12] and with HeLa [22] was Active.

As to `CCC=C(/C(C)=C/c1ccc(OC)c(O)c1)c1cc(OC)c(OC)c(OC)c1`, the IC50 in the assay on A2780 stood at 5290 nM; with A549, 2020 nM; in the assay on PC-3, 4230 nM; in the assay on HeLa [1], 3120 nM; in the assay with MCF7, 8240 nM.

With `CCCC=C(/C(C)=C/c1ccc(OC)c(O)c1)c1cc(OC)c(OC)c(OC)c1`, the IC50 came to 2930 nM in the assay with A2780; 2460 nM in the assay with A549; 4510 nM in the assay with PC-3; 3120 nM in the assay on HeLa [1]; 3970 nM in the assay on MCF7.

For `CCC=C(/C=C/c1ccc(OC)c(N)c1)c1cc(OC)c(OC)c(OC)c1`, the IC50 amounted to 248 nM in the assay with A2780; 398 nM in the assay on A549; 285 nM in the assay on PC-3; 314 nM in the assay on HeLa [1]; 486 nM in the assay on MCF7.

For `CC=C(/C(C)=C/c1ccc(OC)c(O)c1)c1cc(OC)c(OC)c(OC)c1`, the IC50 with A2780 came to 505 nM; in the assay with A549 it was 637 nM; in the assay on PC-3, 789 nM; in the assay with HeLa [1], 563 nM; in the assay with MCF7 it was 604 nM.
